Published values pooled from the literature.
Each line is one published result; the experiments were not run side by side.
Target: Serine/threonine-protein kinase D2 (PRKD2, Homo sapiens, UniProt Q9BZL6)
Sequence (Q9BZL6 1-878, as in one of the studies): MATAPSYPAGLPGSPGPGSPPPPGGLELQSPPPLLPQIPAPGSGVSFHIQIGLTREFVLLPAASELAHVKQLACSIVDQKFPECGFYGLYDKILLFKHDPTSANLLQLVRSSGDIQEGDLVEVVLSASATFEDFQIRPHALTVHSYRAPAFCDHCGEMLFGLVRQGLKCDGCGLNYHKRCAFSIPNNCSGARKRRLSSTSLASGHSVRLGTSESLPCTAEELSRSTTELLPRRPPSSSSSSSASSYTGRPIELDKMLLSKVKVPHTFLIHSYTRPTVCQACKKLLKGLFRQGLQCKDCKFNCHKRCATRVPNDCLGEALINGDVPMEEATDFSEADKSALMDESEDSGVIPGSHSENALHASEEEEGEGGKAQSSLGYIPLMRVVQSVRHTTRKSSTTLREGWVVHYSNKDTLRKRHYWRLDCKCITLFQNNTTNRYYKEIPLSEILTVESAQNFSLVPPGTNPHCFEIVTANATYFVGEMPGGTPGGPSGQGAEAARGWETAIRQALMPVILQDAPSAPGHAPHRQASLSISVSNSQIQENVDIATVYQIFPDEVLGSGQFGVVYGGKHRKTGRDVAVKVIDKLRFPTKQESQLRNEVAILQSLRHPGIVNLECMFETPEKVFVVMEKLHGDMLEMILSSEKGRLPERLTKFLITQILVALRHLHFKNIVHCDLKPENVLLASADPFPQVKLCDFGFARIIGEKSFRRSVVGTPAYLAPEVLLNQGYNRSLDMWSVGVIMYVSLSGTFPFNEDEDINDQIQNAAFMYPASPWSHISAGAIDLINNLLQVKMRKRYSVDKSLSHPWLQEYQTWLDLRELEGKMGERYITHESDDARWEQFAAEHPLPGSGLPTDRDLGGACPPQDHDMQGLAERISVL

Structure (SMILES) | test | conditions | remaining binding
O=C(c1ccc(Nc2ncc(Cl)c(-c3cc4ccccc4s3)n2)cc1)N1CCC(N2CCCC2)CC1 | binding, competition with immobilised ligand | 1 µM | 21%
F[C@@H]1CCN(c2nccc(-c3cnn4ncccc34)n2)C1 | binding | 1 µM | 100%
Cc1cnc(Nc2ccc(C(=O)N3CCC(N4CCCC4)CC3)cc2)nc1-c1cc2ccccc2s1 | binding, competition with immobilised ligand | 1 µM | 47%
N[C@H]1CCN(c2nccc(-c3cnn4ncccc34)n2)C1 | binding | 1 µM | 74%
c1cncc(-c2cccc(Nc3nccc(NC4CCCCC4)n3)c2)c1 | binding, competition with immobilised ligand | 10 µM | 19%
CC1=C(C#N)[C@@H](c2ccc3[nH]nc(C)c3c2)C(C#N)=C(c2ccc(Cl)cc2)N1 | cell-free assay, competition with immobilised ligand | 1 µM | 100%
O=C(NCC1CCOCC1)c1n[nH]cc1NC(=O)c1c(F)cccc1F | binding, competition with immobilised ligand | 1 µM | 100%
COc1ccc2cc(OCC3(C(=O)O)CN(C(=O)c4ccc(F)cc4)C3)ccc2c1 | cell-free assay, competition with immobilised ligand | 1 µM | 93%
CC1CCCN1c1nccc(-c2cnn3ncccc23)n1 (stereo not shown) | binding | 1 µM | 85%
CNCc1ccccc1-c1csc([C@@H](C)Nc2nc(C)nc3cc(OC)c(OC)cc23)c1 | cell-free assay, competition with immobilised ligand | 1 µM | 100%
CN(C)c1ncc(F)c(-c2cnn3ncccc23)n1 | binding | 1 µM | 87%
Cn1cc(Cl)c2c(Oc3c(F)cc(Nc4cc(Cl)nc(N)n4)cc3F)ccnc21 | cell-free assay, competition with immobilised ligand | 0.1 µM | 91%
CCN1CCN(Cc2ccc(C(=O)Nc3ccc(C)c(Oc4ccc5c(c4)CC(=O)N5)c3)cc2C(F)(F)F)CC1 | binding, competition with immobilised ligand | 1 µM | 95%
N#Cc1ccc(Nc2ccc3[nH]c(=O)[nH]c3c2)c(Cl)c1 | cell-free assay, competition with immobilised ligand | 1 µM | 100%
O=C(NCCCN1CCOCC1)c1ccc(Nc2ncc(Cl)c(-c3ccc(Cl)s3)n2)cc1 | binding, competition with immobilised ligand | 1 µM | 3.9%
O=C(NCCCC1CCCCC1)c1ccc(CNC(=O)c2cnn(-c3ccccc3)c2C(F)(F)F)cc1 | cell-free assay, competition with immobilised ligand | 0.1 µM | 100%
COc1ccnn2ncc(-c3ccnc(N(C)C)n3)c12 | binding | 1 µM | 92%
C[C@@H](c1ccc(-n2cnc3c(N)ncnc32)cc1)N1CCc2nn(C)c(Cc3ccccc3)c2C1=O | binding, competition with immobilised ligand | 0.1 µM | 99%
CN(CCCC(F)(F)F)c1nccc(-c2cnn3ncccc23)n1 | binding | 1 µM | 99%
Nc1ncc2c(n1)-c1c([nH]c3ccc(C#CC4CC4)cc13)CCCC2 | binding, competition with immobilised ligand | 1 µM | 87%
C[C@@H]1CCN(c2nccc(-c3cnn4ncccc34)n2)C1 | binding | 1 µM | 83%
COc1cnc(Nc2cccc(S(N)(=O)=O)c2)nc1N1CCN(c2ccccc2)C(=O)C1 | binding, competition with immobilised ligand | 1 µM | 100%
